Compounds with a hit are over-represented: about 3.4% of the library has one in this group of screens.
m5-HT2A agonist: activates the mouse 5-HT2A serotonin receptor. P35363. CHO-K1 mHTR2A beta-arrestin complementation, luminescence; percent of 30 µM serotonin response. activation, % at 7.6 µM. hit rate 0.66% among 360,000. AID 624169;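 active = activation above a run cutoff, the mean activation of all tested compounds plus 3 SD, cut at about 14% in these data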;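 note: 0% = plate median of compound wells and 100% = 30 µM serotonin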
MIN6 prolif: induces beta-cell replication in MIN6 cells | MIN6 cells proliferation, ATPlite luminescence, 48 h; cells starved in 0.2% serum; 100% = growth in 10% serum | proliferation, % at 10 µM | hit rate 0.29% among 330,000;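 active = compounds whose signal lies at least 3.5 SD above the mean of all wells on their plate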;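 note: 0% = DMSO-treated cells in low-serum medium and 100% = 10% serum control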
ANO1 block: mouse TMEM16A channel inhibition, primary screen; Q8BHY3; HEK293 TMEM16A/YFP iodide influx fluorescence, ionomycin; normalized B-score (activity score, 25-100; higher = stronger inhibition) at 10 µM; hit rate 1.2% among 310,000; AID 588511;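 active = ratio plate-corrected score three or more library SD toward inhibition, starting fluorescence score within five deviations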;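 note: score derived from kinetic fluorescence span divided by baseline fluorescence per well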
Target sequence (Q8BHY3 whole entry, looked up): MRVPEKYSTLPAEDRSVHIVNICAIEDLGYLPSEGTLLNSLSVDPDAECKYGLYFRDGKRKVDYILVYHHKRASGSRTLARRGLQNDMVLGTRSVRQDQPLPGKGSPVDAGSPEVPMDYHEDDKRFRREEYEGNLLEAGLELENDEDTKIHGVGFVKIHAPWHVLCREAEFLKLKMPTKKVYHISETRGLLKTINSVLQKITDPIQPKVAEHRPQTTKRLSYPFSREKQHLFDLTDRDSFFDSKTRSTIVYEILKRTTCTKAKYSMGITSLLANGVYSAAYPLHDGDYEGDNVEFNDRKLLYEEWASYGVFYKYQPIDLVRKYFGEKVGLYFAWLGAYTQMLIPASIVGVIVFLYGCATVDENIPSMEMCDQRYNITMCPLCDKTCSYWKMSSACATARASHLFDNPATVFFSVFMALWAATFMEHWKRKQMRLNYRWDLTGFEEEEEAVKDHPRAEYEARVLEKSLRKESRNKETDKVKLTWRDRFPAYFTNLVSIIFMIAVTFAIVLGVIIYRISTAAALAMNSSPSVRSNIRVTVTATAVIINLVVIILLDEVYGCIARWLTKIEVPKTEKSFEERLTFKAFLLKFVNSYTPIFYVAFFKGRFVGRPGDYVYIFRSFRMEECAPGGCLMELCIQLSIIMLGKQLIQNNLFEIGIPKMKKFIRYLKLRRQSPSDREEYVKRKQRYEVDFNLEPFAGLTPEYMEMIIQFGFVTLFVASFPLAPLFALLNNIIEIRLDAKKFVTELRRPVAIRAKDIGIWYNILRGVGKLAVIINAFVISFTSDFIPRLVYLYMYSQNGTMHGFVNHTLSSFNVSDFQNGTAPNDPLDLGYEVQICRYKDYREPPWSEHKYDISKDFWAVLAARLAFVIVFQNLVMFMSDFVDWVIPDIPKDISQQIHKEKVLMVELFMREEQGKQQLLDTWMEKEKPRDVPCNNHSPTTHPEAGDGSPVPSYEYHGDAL
TMEM16A act: activates or potentiates the mouse TMEM16A chloride channel | B-score at 10 µM | hit rate 0.3% among 340,000 | AID 623877 | HEK293 TMEM16A/YFP-H148Q/I152L, iodide quench fluorescence; hits give low values | Q8BHY3;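 active = fluorescence-ratio B-score plate-corrected deviation score at least 3 library SD below zero, with starting fluorescence score within 5 deviations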;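 note: channel opened by trigger with iodide after compound preincubation; score built on the fluorescence ratio of max minus min over baseline; more negative score means more quench and so TMEM16A activation or potentiation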
MC4R ag barr: activates human MC4R beta-arrestin recruitment; AID 540308; U2OS MC4R beta-arrestin complementation, luminescence; percent of melanotan II response, DMSO zero; hit rate 0.98% among 360,000; activation, % at 8.9 µM; P32245;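 active = activation above a per-plate cutoff, the mean activation of sample wells on that plate plus 3 SD, cut at about 8% in these data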
MC4R antag cAMP: antagonists of human melanocortin 4 receptor (MC4R); P32245; MC4R-expressing cells, MTII-stimulated cAMP, LANCE TR-FRET; inhibition, % at 6.5 µM; hit rate 0.48% among 360,000;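 active = inhibition above its plate's cutoff, the mean of tested wells on that plate plus 3 SD, cut at about 29% in these data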;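 note: 0% = Melanotan II alone and 100% = Melanotan II plus saturating MCL0020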
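System: U2OS-MC4R stable cell line; Technique: Eu-cAMP/anti-cAMP TR-FRET, emission 671 nm; Repeats: single well per compound; Also added: Melanotan II; Dosing: one concentration, 6.5 µM nominal; Schedule: 30-min compound, 1-h challenge, 1-h detection, room temperature.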
* hit, by the source's call; i = inactive; · = not tested or not shown.

SMILES | m5-HT2A agonist | MIN6 prolif | ANO1 block | TMEM16A act | MC4R ag barr | MC4R antag cAMP
CN(C)S(=O)(=O)c1cccc(NC(=O)C2CCN(S(=O)(=O)c3cccs3)CC2)c1 | 1 | -4 | · | i | 0 | 10
Cc1cc[n+](-c2[nH]c(=O)sc2/C=N/NC([S-])=Nc2ccccc2)cc1 | 5 | 0 | i | -5* | -3 | -12
CC1CCCC(C)N1C(=O)COC(=O)CNC(=O)c1ccccc1F (stereo unspecified) | -2 | -1 | · | i | -2 | 13
CCOc1cc(C=NN2CCCCCC2)ccc1O | 0 | · | · | i | -1 | -3
C=CC[C@H](CC(=O)N(CCO)Cc1ccccc1)C(=O)NC[C@H](OC(=O)[C@@H](CC=C)CC(=O)OC(C)(C)C)c1ccccc1 | -9 | -4 | · | i | -2 | 13
COc1ccccc1CNc1nc(Nc2cccc(-c3cnco3)c2)c2sccc2n1 | 4 | · | · | · | 4 | 24
O=C(Nc1cnn(Cc2ccc(F)cc2)c1)c1cc(-c2ccco2)on1 | -1 | -2 | i | i | 5 | 15
CCOc1ccccc1NC(=O)C(OC(=O)c1ccc(O)cc1)c1ccccc1 (stereo unspecified) | -1 | -7 | 25* | i | 0 | 4
N#Cc1ccc(OCC(=O)Nc2nc(-c3cccnc3)cs2)cc1 | 4 | 1 | · | i | 9.1* | 4
Cn1c(=O)n(CC(=O)NCC2CCCO2)c(=O)c2c3c(sc21)CCCC3 (stereo unspecified) | 2 | 1 | i | i | 0 | 1
C=C(C)COc1ccc(-c2[nH]ncc2-c2ccccc2OC)c(O)c1 | -5 | -4 | i | i | 9.2* | 2
O=C(CNC(=O)c1sc2ccccc2c1Cl)NCc1cccc(C(F)(F)F)c1 | 13 | -2 | i | i | 9.4* | 7
Cc1nc(NC(=O)c2ccco2)sc1-c1csc(Nc2ccc(Cl)cc2Cl)n1 | -4 | -8 | i | i | 8.5* | 27
CCCC(=O)N1CCCC1(C)C(=O)Nc1ccc(-n2cncn2)cc1 (stereo unspecified) | 2 | · | · | · | 2 | 9
Cc1cc(NC(=S)N(Cc2ccc(Br)cc2)Cc2ccc(C(=O)O)cc2)ccc1Cl | -3 | -5 | 25* | i | 0 | 12
COc1ccc(NC(=O)CSc2ccc(NC(C)=O)cc2)cc1S(=O)(=O)N1CCCCC1 | -1 | 1 | i | i | 0 | 5
Cc1ccc(OCC(=O)NNC(=S)NC(=O)c2ccc(Br)o2)c(C)c1 | 8 | -7 | 25* | i | -4 | -2
O=C(NC(=S)Nc1cc([N+](=O)[O-])ccc1O)c1ccc2c(c1)OCO2 | -2 | -7 | i | i | -2 | 6
Cc1ccc2nc(SCCCCOc3ccccc3)[nH]c2c1 | -8 | -2 | 100* | i | -2 | 6
C[C@H](O)[C@H](O)[C@H]1CNc2nc(N)[nH]c(=O)c2N1 | 5 | -4 | i | i | 1 | -2
CC(=O)N1c2ccc(S(=O)(=O)N3CCC(C(=O)Nc4ncccc4C)CC3)cc2CC1C (stereo unspecified) | -1 | 3 | i | i | -1 | 16
O=C(COC(=O)/C=C/c1cc(Br)ccc1F)Nc1ccc2[nH]c(=O)[nH]c2c1 | -15 | -2 | i | i | 8.9* | 2
O=C(COC(=O)/C=C/c1ccccc1Cl)NC(=O)NCc1ccccc1 | 3 | -4 | · | i | 8.4* | -2
CC1=NN(C(N)=S)C(=O)C1N=Nc1c(Cl)cc([N+](=O)[O-])cc1Cl (stereo unspecified) | -2 | -4 | 25* | i | -2 | 1
Cc1c(C(=O)OCC(=O)Nc2ccc(N3CCOCC3)cc2)oc2ccccc12 | -1 | 1 | i | i | 9.2* | -2
SMILES | m5-HT2A agonist | MIN6 prolif | ANO1 block | TMEM16A act | MC4R ag barr | MC4R antag cAMP
O=C(O)c1ccc(Cn2cnc3c(=O)[nH]cnc32)cc1 | 2 | · | · | i | -1 | -4
O=C(NCc1ccc(Cl)cc1)c1ccc(CNc2c(N3CCOCC3)c(=O)c2=O)cc1 | -2 | 0 | i | i | -1 | 13
C#CCOCCOCCOCCNc1nc(N2CCN(C(=O)CCCCCCCCCCNC(=O)Cn3cc(C[C@@H](C)O)nn3)CC2)nc(N2CCN(C(=O)CCCCCCCCCCNC(=O)[C@@H]([C@H](C)CC)n3cc(CCCCCN)nn3)CC2)n1 | 9 | -9 | 25* | i | 0 | 13
Cc1cc(/C=C2\NC(=S)N(C)C2=O)ccc1N1CCCC1 | -1 | -2 | i | i | -2 | 2
Cc1ccccc1OCC(=O)OCC(=O)c1c[nH]c2ccccc12 | 1 | 2 | · | i | 1 | -1
CC(=O)Nc1cccc(C(=O)OCc2ccc(C(=O)Oc3ccc(Cl)cc3)cc2)c1 | 2 | -2 | i | i | 13* | 8
CCc1ccc(/C=C2\SC(=S)N(CCCC(=O)Nc3ccccc3C(=O)O)C2=O)cc1 | -3 | -6 | 100* | i | 0 | -1
CCOC(=O)C1CCN(c2cc3c(cc2NC(=O)c2ccccc2F)n(C)c(=O)n3C)CC1 | 1 | 0 | i | i | -1 | 5
CCOc1ccc(N2CC(C(=O)N3CCCCCC3)CC2=O)cc1 (stereo unspecified) | 3 | 1 | i | i | 1 | -5
COc1ccc2sc(-c3ccccc3OC)c(C#Cc3cncn3C)c2c1 | 0 | -5 | · | · | 8.6* | 12
COc1ccc(NS(=O)(=O)c2ccc(NC(=S)NC(=O)C(C)C)cc2)cc1 | 7 | -1 | 25* | i | 0 | 0
c1ccc(C(c2nnnn2C2CCCC2)N2CCN(c3nc4ccccc4s3)CC2)cc1 (stereo unspecified) | 5 | -2 | i | i | 1 | 1
C[C@H]1CN([C@@H](C)CO)S(=O)(=O)c2ccc(Br)cc2O[C@@H]1CN(C)S(=O)(=O)c1ccccc1 | -8 | · | · | · | -1 | 0
Cc1ccc(OCC(=O)NNC(=O)C(C)Sc2ncnc3sc(C)c(C)c23)cc1 (stereo unspecified) | 0 | 0 | 100* | i | 0 | 4
CCC(/C=N/NC(=O)C(N)=O)CC | 3 | 3 | i | -5.3* | 0 | 6
COC(=O)c1cc(C(=O)OC)cc(N2C(=O)CC(Sc3nc(C)cc(C)n3)C2=O)c1 (stereo unspecified) | 3 | -2 | i | -18* | 1 | 3
Cc1cc(Cl)ccc1OC(C)C(=O)Nc1ccccc1N1CCOCC1 (stereo unspecified) | 2 | -5 | 100* | -20* | 0 | 4

Screening data: PubChem, several laboratories
